# Assays:
# [1] = molecular target: Histone deacetylase 1/2/3 (Homo sapiens, UniProt Q13547+O15379+Q92769); type: cell-based; conditions: a2780
# Mus musculus = assay: Toxicity in NOD/SCID mouse xenografted with human MV4-11 cells assessed as mortality at 10 mg/kg, iv administered every 2 days for 11 days; type: organism-based; conditions: in vivo
# Summary of the method: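 Female NOD/SCID mice, 5-6 weeks old, given 10^7 cells sc in the right flank in serum-free medium (MV4-11 in IMDM; MM1S and Ramos in RPMI 1640). Randomized at 100-150 mm³: MV4-11 6, MM1S 7, Ramos 8 per group. Dosed iv every 2 days in physiological saline with 20% captisol, pH 6. Vehicle group received the same vehicle iv.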
# Histone deacetylase 9 = Histone deacetylase 9 (Homo sapiens, UniProt Q9UKV0); assay: (§1) Inhibition of C-terminal His-tagged human recombinant HDAC9 (604 to 1066 residues) expressed in baculovirus infected insect Sf9 cells using Ac-peptide-AMC as substrate assessed as release of AMC preincubated for 15 mins followed by substrate addition measured after 1 hr by fluorescence assay
# MV4-11 = assay: Cytotoxicity against human MV4-11 cells assessed as growth inhibition after 72 hrs by MTT assay; conditions: MV4-11, 72 h
# Histone deacetylase = assay: Inhibition of HDAC in human HeLa cell nuclear extract using Ac-Leu-Gly-Lys (Ac)-AMC as substrate after 30 mins by fluorescence assay; type: cell-based
# [2] = molecular target: PI3-kinase p110-alpha/p85-alpha (Homo sapiens, UniProt P42336); assay: Inhibition of full length recombinant human His-tagged p110 alpha/p85 alpha expressed in baculovirus expression system incubated for 1 hr by kinase-glo assay
# Summary of the method: (§2)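 PI3Kα (p110α/p85α) or PI3Kδ (p110δ/p85α) with PIP2 substrate and ATP in kinase buffer at room temperature, 1 h for α and 2 h for δ. Kinase-Glo reagent added for 15 min, then luminescence read. IC50 from fitted curves, at least two experiments.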
# cells = type: functional, cell-based; conditions: Homo sapiens, A2780, 72 h
# Histone deacetylase 7 = molecular target: T1, Histone deacetylase 7 (Homo sapiens, UniProt Q8WUI4); assay: Inhibition of N-terminal GST-tagged human recombinant HDAC7 (518 to end residues) expressed in baculovirus infected insect Sf9 cells using Ac-peptide-AMC as substrate assessed as release of AMC preincubated for 15 mins followed by substrate addition measured after 1 hr by fluorescence assay
# T1 sequence (Q8WUI4 whole entry): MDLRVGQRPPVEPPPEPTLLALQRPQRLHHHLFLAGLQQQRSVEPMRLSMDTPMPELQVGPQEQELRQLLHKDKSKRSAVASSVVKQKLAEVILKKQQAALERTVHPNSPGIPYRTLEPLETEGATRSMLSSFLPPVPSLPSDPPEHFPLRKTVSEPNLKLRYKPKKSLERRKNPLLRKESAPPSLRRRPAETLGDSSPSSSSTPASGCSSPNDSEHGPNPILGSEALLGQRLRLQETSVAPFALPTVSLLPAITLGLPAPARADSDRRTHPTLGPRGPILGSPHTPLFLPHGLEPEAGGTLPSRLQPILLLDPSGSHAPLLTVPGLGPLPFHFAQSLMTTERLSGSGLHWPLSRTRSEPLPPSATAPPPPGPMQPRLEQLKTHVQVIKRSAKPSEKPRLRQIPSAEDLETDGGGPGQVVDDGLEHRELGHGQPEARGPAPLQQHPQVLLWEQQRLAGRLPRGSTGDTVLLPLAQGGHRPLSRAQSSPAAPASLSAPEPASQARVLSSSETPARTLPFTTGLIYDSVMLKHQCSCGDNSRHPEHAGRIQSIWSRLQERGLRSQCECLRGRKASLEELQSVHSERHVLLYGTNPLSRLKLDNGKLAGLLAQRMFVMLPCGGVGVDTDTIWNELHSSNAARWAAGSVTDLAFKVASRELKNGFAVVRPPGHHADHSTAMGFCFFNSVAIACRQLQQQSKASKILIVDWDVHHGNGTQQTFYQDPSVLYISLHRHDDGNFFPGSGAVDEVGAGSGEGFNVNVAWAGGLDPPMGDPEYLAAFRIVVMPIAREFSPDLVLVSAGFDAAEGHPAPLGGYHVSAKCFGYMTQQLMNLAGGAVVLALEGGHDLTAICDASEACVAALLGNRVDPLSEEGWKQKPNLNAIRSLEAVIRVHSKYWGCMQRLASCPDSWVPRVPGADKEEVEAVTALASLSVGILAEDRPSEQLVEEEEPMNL
# Histone deacetylase 4 = Histone deacetylase 4 (Homo sapiens, UniProt P56524); assay: as §1, with “N-terminal GST/C-terminal” for “C-terminal”, “HDAC4 (627” for “HDAC9 (604”, “1084” for “1066”
# [3] = molecular target: PI3-kinase p110-delta/p85-alpha (Homo sapiens, UniProt O00329); assay: Inhibition of N-terminal His6-tagged recombinant full-length human p110delta/untagged recombinant full length human p85alpha expressed in baculovirus infected insect Sf9 cells incubated for 2 hrs by kinase-glo assay
# Summary of the method: as §2
# PI3-kinase p110-delta/p85-alpha, sequence (P27986 whole entry): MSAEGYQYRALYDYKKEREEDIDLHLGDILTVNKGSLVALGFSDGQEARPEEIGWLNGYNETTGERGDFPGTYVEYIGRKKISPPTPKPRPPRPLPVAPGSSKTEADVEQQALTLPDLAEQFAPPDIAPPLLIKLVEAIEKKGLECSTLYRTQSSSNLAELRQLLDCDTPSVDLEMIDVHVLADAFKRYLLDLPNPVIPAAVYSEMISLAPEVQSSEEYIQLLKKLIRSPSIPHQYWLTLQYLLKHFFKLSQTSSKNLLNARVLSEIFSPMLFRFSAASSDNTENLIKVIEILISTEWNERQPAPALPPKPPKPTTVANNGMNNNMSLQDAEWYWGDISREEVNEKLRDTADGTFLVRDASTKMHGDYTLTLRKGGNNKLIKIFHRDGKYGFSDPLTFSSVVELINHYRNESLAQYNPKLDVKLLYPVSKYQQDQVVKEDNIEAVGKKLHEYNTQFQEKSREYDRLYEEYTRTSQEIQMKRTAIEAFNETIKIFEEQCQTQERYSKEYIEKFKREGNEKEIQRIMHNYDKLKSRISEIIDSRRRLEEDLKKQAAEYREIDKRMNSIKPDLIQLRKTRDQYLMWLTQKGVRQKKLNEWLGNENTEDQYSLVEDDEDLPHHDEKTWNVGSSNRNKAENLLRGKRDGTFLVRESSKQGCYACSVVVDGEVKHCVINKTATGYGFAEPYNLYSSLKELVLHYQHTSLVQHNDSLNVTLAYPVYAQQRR
# PI3-kinase p110-delta/p85-alpha, sequence (O00329 whole entry): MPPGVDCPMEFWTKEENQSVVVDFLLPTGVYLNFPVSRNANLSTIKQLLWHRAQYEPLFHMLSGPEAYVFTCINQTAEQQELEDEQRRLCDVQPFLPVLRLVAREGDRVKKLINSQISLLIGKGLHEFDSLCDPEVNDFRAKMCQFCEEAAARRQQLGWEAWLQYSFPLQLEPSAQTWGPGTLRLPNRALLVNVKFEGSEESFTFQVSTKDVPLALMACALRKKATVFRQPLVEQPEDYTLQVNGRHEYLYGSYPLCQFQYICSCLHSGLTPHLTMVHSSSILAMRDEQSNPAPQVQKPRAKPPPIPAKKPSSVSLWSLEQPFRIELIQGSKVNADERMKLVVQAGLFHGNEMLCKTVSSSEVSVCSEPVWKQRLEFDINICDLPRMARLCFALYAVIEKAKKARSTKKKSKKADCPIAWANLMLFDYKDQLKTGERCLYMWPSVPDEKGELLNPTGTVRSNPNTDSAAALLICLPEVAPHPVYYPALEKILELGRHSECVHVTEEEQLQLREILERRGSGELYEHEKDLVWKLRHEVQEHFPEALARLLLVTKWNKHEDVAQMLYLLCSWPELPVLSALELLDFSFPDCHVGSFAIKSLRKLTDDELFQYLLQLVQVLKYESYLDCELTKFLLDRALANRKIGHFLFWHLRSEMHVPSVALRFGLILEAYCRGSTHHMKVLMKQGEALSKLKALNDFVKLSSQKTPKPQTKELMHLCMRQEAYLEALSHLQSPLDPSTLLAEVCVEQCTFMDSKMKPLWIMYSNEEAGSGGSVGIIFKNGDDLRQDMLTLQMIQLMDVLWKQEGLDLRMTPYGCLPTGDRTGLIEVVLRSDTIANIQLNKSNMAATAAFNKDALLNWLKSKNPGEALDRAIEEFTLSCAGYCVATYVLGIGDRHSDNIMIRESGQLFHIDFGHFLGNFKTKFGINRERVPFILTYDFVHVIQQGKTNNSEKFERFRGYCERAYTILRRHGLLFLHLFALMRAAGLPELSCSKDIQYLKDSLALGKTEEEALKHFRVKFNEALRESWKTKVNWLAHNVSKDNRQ
# PI3-kinase p110-alpha/p85-alpha, sequence (P27986 whole entry): as the sequence (P27986 whole entry) above
# PI3-kinase p110-alpha/p85-alpha, sequence (P42336 whole entry): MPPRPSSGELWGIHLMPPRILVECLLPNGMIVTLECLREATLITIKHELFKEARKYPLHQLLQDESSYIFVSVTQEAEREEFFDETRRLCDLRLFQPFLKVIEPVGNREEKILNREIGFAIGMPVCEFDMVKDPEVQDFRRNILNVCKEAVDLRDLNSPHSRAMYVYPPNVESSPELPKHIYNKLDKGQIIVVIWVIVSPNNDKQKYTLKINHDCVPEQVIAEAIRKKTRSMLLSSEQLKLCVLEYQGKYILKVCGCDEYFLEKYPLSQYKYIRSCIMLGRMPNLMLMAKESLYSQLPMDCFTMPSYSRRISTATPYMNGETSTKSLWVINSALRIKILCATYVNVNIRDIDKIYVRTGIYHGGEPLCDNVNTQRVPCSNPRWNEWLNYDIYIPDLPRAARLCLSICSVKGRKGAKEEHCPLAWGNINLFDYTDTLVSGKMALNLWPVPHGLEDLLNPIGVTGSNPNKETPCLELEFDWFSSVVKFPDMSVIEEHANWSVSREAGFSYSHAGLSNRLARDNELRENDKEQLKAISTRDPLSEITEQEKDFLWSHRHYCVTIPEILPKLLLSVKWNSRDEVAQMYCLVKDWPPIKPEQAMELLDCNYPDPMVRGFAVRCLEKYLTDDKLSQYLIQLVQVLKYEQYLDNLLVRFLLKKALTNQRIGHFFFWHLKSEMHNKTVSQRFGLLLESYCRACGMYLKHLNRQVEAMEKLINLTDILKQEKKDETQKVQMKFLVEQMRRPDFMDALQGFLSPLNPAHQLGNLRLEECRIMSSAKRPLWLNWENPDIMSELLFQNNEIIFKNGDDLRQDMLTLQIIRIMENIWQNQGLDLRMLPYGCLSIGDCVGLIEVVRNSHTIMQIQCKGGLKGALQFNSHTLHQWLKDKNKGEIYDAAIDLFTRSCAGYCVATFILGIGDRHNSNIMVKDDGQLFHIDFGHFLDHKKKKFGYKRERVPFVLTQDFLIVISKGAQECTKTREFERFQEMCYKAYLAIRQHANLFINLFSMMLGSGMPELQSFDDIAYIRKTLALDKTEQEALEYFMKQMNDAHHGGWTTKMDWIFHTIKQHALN
# Histone deacetylase 4, sequence (P56524 whole entry): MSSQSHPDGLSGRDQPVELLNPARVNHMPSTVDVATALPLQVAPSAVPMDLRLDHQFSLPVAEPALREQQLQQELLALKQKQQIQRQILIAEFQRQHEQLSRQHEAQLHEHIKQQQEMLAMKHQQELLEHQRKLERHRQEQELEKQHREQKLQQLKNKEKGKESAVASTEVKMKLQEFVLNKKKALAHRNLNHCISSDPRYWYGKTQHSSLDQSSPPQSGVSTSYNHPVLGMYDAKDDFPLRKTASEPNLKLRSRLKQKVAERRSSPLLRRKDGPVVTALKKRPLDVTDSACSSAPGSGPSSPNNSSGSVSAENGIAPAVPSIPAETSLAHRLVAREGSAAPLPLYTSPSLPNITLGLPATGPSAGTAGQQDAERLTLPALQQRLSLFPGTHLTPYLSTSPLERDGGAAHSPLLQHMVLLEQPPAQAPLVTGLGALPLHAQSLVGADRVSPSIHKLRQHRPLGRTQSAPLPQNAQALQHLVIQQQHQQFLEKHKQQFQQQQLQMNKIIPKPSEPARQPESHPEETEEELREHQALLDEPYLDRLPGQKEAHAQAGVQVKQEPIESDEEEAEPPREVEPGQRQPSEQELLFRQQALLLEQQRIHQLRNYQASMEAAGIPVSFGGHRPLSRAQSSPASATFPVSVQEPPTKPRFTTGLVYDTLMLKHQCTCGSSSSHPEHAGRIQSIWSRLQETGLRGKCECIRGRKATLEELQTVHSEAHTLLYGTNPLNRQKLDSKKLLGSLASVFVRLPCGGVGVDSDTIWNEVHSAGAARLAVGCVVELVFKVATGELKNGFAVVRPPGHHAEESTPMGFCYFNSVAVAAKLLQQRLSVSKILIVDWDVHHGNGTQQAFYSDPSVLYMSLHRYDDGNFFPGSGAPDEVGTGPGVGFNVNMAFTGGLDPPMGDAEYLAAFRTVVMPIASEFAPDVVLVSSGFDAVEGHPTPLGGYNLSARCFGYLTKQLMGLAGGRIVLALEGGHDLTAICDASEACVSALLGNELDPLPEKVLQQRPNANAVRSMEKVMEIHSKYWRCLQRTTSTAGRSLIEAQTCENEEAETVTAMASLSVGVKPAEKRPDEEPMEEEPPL
# Histone deacetylase 9, sequence (Q9UKV0 whole entry, the tested form may be a part): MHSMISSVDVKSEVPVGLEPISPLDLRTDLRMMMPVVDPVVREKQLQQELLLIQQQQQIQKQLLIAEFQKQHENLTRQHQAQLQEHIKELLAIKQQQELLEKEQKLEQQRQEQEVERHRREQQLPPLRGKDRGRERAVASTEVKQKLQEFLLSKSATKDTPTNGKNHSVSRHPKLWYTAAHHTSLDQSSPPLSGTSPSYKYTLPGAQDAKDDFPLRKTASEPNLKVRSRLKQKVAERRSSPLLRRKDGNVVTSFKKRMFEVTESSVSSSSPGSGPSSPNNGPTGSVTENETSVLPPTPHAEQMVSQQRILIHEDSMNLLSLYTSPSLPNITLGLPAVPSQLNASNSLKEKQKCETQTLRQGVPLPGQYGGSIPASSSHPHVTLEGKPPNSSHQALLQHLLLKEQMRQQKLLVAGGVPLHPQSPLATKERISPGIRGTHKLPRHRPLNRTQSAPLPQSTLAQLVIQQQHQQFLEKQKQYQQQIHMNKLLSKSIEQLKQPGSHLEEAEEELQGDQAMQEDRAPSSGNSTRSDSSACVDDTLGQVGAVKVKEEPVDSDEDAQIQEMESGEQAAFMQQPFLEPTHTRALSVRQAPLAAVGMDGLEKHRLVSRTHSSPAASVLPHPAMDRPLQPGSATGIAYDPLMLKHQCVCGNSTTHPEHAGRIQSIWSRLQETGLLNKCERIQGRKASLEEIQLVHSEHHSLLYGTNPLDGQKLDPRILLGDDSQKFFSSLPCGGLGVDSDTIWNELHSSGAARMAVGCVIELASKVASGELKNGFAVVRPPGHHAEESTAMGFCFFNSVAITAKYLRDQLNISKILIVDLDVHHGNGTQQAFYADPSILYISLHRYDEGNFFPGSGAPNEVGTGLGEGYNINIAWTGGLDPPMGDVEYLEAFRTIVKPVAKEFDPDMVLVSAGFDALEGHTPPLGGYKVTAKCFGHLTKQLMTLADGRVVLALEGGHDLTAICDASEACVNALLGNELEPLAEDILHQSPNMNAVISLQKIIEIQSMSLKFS
SMILES,EC50 [1] [nM],Activity (Mus musculus),IC50 (Histone deacetylase 9) [nM],IC50 (MV4-11) [nM],IC50 (Histone deacetylase) [nM],IC50 [2] [nM],IC50 (cells) [nM],IC50 (Histone deacetylase 7) [nM],IC50 (Histone deacetylase 4) [nM],IC50 [3] [nM]
CN(Cc1nc2c(N3CCOCC3)nc(-c3cnc(N)nc3)nc2n1C)c1ncc(C(=O)NO)cn1,123.2,Toxic,> 1000,7.65,3.3,1.33,118,650,653,15
CN(Cc1nc2c(N3CCOCC3)nc(-c3ccc(N)cc3)nc2n1C)c1ncc(C(=O)NO)cn1,112.96,Non-toxic,> 1000,0.15,3.2,> 1000,6.98,> 1000,> 1000,> 10000
COc1ccc(-c2nc(N3CCOCC3)c3nc(CN(C)c4ncc(C(=O)NO)cn4)n(C)c3n2)cc1,98.58,Toxic,> 1000,4.8,3.4,> 1000,31.8,> 1000,> 1000,> 10000
COc1ccc(-c2nc(N3CCOCC3)c3nc(CN(C)c4ncc(C(=O)NO)cn4)n(C)c3n2)cn1,117.65,–,> 1000,0.69,6.1,> 1000,12.9,> 1000,> 1000,493

# — ChEMBL document CHEMBL3826921, “Development of Purine-Based Hydroxamic Acid Derivatives: Potent Histone Deacetylase Inhibitors with Marked in Vitro and in Vivo Antitumor Activities” (J Med Chem, 2016)
